{"source": "the RNAGym collection of RNA variant scans (doi:10.1126/science.aae0568)", "parents": {"B1": {"name": "tRNA (parent)", "chain": "GUUCCGUUGGCGUAAUGGUAACGCGUCUCCCUCCUAAGGAGAAGACUGCGGGUUCGAGUCCCGUACGGAACG"}}, "note": "This sample holds only a part of the variants without activity."}
{"variants_of": "B1", "experiment": "yeast fitness relative to wild type (ratio to wild type); higher = fitter; tRNA-Arg(CCU), competitive growth, 37 C, YPD", "outline": "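For this measurement, the tRNA-Arg(CCU) gene was varied by chemical synthesis at a 3% per-site mutation rate across 69 sites, and each variant was placed at the native genomic locus in Saccharomyces cerevisiae. The pooled strains went through a 24-hour competition in YPD at 37°C in six parallel replicates, with amplicons from start and end populations read by 100-nucleotide paired-end sequencing. Darwinian fitness relative to wild type followed from the change in each genotype's frequency. Genotypes needed ≥ 100 starting reads, and estimates < 0.5 were set to 0.5.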"}
{"variant": "G41C G52C", "yeast fitness": 0.527}
{"variant": "A43U G48A", "yeast fitness": 1.01}
{"variant": "A43U G48U", "yeast fitness": 0.77}
{"variant": "A43C G48A A57C G68U", "yeast fitness": 0.701}
{"variant": "A42G A70U", "yeast fitness": 0.941}
{"variant": "A43U C46A A69C", "yeast fitness": 0.734}
{"variant": "A42U C61U C62U", "yeast fitness": 0.612}
{"variant": "A43G A69C", "yeast fitness": 0.935}
{"variant": "A43G U59G", "yeast fitness": 0.842}
{"variant": "A43G U59C", "yeast fitness": 0.863}
{"variant": "G41C G58A C61A", "yeast fitness": "≤ 0.5"}
{"variant": "A43G C61U A65U", "yeast fitness": 0.567}
{"variant": "A43C C46U G56C", "yeast fitness": 0.506}
{"variant": "G41U A45U C49U C61G", "yeast fitness": "≤ 0.5"}
{"variant": "A43C A65G", "yeast fitness": 0.95}
{"variant": "A43C A65U", "yeast fitness": 0.753}
{"variant": "A43U G48C U54C C60A U64A", "yeast fitness": "≤ 0.5"}
{"variant": "A43U C46G U54A G63A", "yeast fitness": 0.726}
{"variant": "A43C A57U", "yeast fitness": 0.678}
{"variant": "A42U C49G C55A", "yeast fitness": "≤ 0.5"}
{"variant": "A43C U54C", "yeast fitness": 0.876}
{"variant": "A43G G50A G68U", "yeast fitness": "≤ 0.5"}
{"variant": "G41C G48C", "yeast fitness": 0.813}
{"variant": "A43U G48A C62A C66G", "yeast fitness": 0.533}
{"variant": "A42U A43G G48C U53A A65U A70C", "yeast fitness": "≤ 0.5"}
{"variant": "A43G C61A G67A", "yeast fitness": "≤ 0.5"}
{"variant": "A43U G48A C61G", "yeast fitness": "≤ 0.5"}
{"variant": "A43G U64G", "yeast fitness": 0.64}
{"variant": "A42C A43U G56C C66U", "yeast fitness": "≤ 0.5"}
{"variant": "A42U A45G", "yeast fitness": 0.918}
{"variant": "A42U A45U", "yeast fitness": 1.09}
{"variant": "A42G C49U A65U", "yeast fitness": "≤ 0.5"}
{"variant": "A42U C46U A69C", "yeast fitness": 0.9}
{"variant": "A42G C46U", "yeast fitness": 0.974}
{"variant": "A42C G48C G67A", "yeast fitness": 0.574}
{"variant": "A42C C49G G50A", "yeast fitness": 0.507}
{"variant": "A42C G63C A69C", "yeast fitness": "≤ 0.5"}
{"variant": "A42C A57C C61A", "yeast fitness": "≤ 0.5"}
{"variant": "A42C A43C C55G A57G", "yeast fitness": 0.641}
{"variant": "A43C C62U", "yeast fitness": 0.93}
{"variant": "A42G C66A", "yeast fitness": 0.599}
{"variant": "G41C G48A C55A", "yeast fitness": 0.569}
{"variant": "A42C C60U G68A", "yeast fitness": "≤ 0.5"}
{"variant": "A43G U54C", "yeast fitness": 0.905}
{"variant": "A42C C60G C62G G68C", "yeast fitness": "≤ 0.5"}
{"variant": "G41C A69U A70G", "yeast fitness": 0.537}
{"variant": "G41C A69U A70U", "yeast fitness": 0.629}
{"variant": "A43G C49U", "yeast fitness": 0.9}
{"variant": "G41C G44C C55A", "yeast fitness": 0.563}
{"variant": "A42G C49U G51A", "yeast fitness": 0.535}
{"variant": "A43C C62A G63A C66G A69G", "yeast fitness": "≤ 0.5"}
{"variant": "A43G C46U", "yeast fitness": 0.92}
{"variant": "A42U C61U A70C", "yeast fitness": 0.709}
{"variant": "A42C C61U", "yeast fitness": 0.668}
{"variant": "A42G C61A", "yeast fitness": 0.553}
{"variant": "A42G C61U", "yeast fitness": 0.853}
{"variant": "A42G G44C C49U A57C", "yeast fitness": "≤ 0.5"}
{"variant": "A42U A57C", "yeast fitness": 0.681}
{"variant": "A42U A57G", "yeast fitness": 0.905}
{"variant": "A43U G48A U53A", "yeast fitness": 0.506}
{"variant": "A43C G50A G67A", "yeast fitness": "≤ 0.5"}
{"variant": "A43G U47A C55A", "yeast fitness": "≤ 0.5"}
{"variant": "G41C G68A", "yeast fitness": 0.883}
{"variant": "G41C G68C", "yeast fitness": 0.774}
{"variant": "A42C A45U C46U", "yeast fitness": 0.861}
{"variant": "G41C C46A C55G", "yeast fitness": "≤ 0.5"}
{"variant": "A42C C55G A57C C62U", "yeast fitness": "≤ 0.5"}
{"variant": "A43G G51C", "yeast fitness": 0.56}
{"variant": "A42G C61A C66A", "yeast fitness": "≤ 0.5"}
{"variant": "A43G C60A C66G", "yeast fitness": "≤ 0.5"}
{"variant": "A43U C62G C66A A69C", "yeast fitness": 0.67}
{"variant": "A42C G48C C55U", "yeast fitness": 0.557}
{"variant": "G41C G52C A69C", "yeast fitness": "≤ 0.5"}
{"variant": "A42U A43U A57G", "yeast fitness": 0.534}
{"variant": "A43G G58C C62U", "yeast fitness": 0.537}
{"variant": "A43C G52A", "yeast fitness": 0.887}
{"variant": "A43U A69U", "yeast fitness": 0.904}
{"variant": "A42G G51A C60U G63A", "yeast fitness": "≤ 0.5"}
{"variant": "A42C U47G", "yeast fitness": 0.607}
{"variant": "A42U A57C A65U", "yeast fitness": 0.589}
{"variant": "A43C G52A C55U C60A", "yeast fitness": "≤ 0.5"}
{"variant": "A43G A57C A65U", "yeast fitness": 0.511}
{"variant": "A43G U53C", "yeast fitness": 0.84}
{"variant": "A43C U59C", "yeast fitness": 0.828}
{"variant": "A43U A57C", "yeast fitness": 0.726}
{"variant": "A42C U53A U54A", "yeast fitness": "≤ 0.5"}
{"variant": "A42G G44C", "yeast fitness": 0.906}
{"variant": "A43C C49A", "yeast fitness": 0.631}
{"variant": "A43C C49G", "yeast fitness": 0.639}
{"variant": "A43G U59C A70C", "yeast fitness": 0.658}
{"variant": "A42C A45C G52C", "yeast fitness": "≤ 0.5"}
{"variant": "A42C G68U", "yeast fitness": 0.873}
{"variant": "A42C G68A", "yeast fitness": 0.898}
{"variant": "A43G G58A A65C C66U", "yeast fitness": "≤ 0.5"}
{"variant": "A42C A69C A70U", "yeast fitness": 0.721}
{"variant": "A43G U47A C49A", "yeast fitness": 0.531}
{"variant": "A42C A57C", "yeast fitness": 0.62}
{"variant": "A42C A57U", "yeast fitness": 0.688}
{"variant": "A42G C55U A65C", "yeast fitness": 0.535}
{"variant": "A42C A45C U53A A65C A69U", "yeast fitness": "≤ 0.5"}
{"variant": "A42U A69C", "yeast fitness": 0.959}
{"variant": "A42U A69G", "yeast fitness": 1.11}
{"variant": "A42U", "yeast fitness": 0.978}
{"variant": "A42C", "yeast fitness": 0.967}
{"variant": "A42G", "yeast fitness": 0.934}
{"variant": "G41C A57U U64C", "yeast fitness": "≤ 0.5"}
{"variant": "A43G C46G G56C", "yeast fitness": "≤ 0.5"}
{"variant": "A43C C55G", "yeast fitness": 0.641}
{"variant": "A43C C55A", "yeast fitness": 0.588}
{"variant": "A43C C55U", "yeast fitness": 0.721}
{"variant": "A43G C61U", "yeast fitness": 0.887}
{"variant": "A43C A45G G48A G58A A65U", "yeast fitness": "≤ 0.5"}
{"variant": "A43G C55U C61U", "yeast fitness": 0.543}
{"variant": "A43G C55U C66G", "yeast fitness": 0.626}
{"variant": "A42U G51C", "yeast fitness": 0.567}
{"variant": "G41C C62A", "yeast fitness": 0.713}
{"variant": "A42U G63A G68C", "yeast fitness": 0.544}
{"variant": "A42C C60U", "yeast fitness": 0.749}
{"variant": "A43G A45U G63A", "yeast fitness": 0.613}
{"variant": "A42G C62U A69C", "yeast fitness": 0.696}
{"variant": "A42U G51C C62U C66U", "yeast fitness": 0.708}
{"variant": "A42C C46G A65U", "yeast fitness": "≤ 0.5"}
{"variant": "A42G C60G C61G", "yeast fitness": "≤ 0.5"}
{"variant": "A42G C49G U54C G63C A70U", "yeast fitness": 0.547}
{"variant": "A43C G63A", "yeast fitness": 0.929}
{"variant": "A43C G63C", "yeast fitness": 0.692}
{"variant": "A43G G56A", "yeast fitness": 0.86}
{"variant": "A42U C66U", "yeast fitness": 0.793}
{"variant": "A43U G48C C60A U64A", "yeast fitness": "≤ 0.5"}
{"variant": "A43U C49A", "yeast fitness": 0.756}
{"variant": "A43U C49U", "yeast fitness": 1.09}
{"variant": "A42U A43C C49G A65C", "yeast fitness": "≤ 0.5"}
{"variant": "G41C A45G G63A C66G G67C", "yeast fitness": "≤ 0.5"}
{"variant": "A43U A45G C55G", "yeast fitness": "≤ 0.5"}
{"variant": "A42U G50A A65C", "yeast fitness": "≤ 0.5"}
{"variant": "A42U G50C U53A", "yeast fitness": "≤ 0.5"}
{"variant": "A42C C66U", "yeast fitness": 0.816}
{"variant": "A42G U54G", "yeast fitness": 0.562}
{"variant": "A42C C62U C66U", "yeast fitness": 0.507}
{"variant": "A43U C46G", "yeast fitness": 0.829}
{"variant": "A43U C46A", "yeast fitness": 0.98}
{"variant": "A42U A45U C60U A65C", "yeast fitness": "≤ 0.5"}
{"variant": "A43G A57C", "yeast fitness": 0.525}
{"variant": "A43U A57C G58A", "yeast fitness": "≤ 0.5"}
{"variant": "A43G G48C C55G", "yeast fitness": 0.597}
{"variant": "A43G A65C", "yeast fitness": 0.79}
{"variant": "A42C C61U C62G", "yeast fitness": "≤ 0.5"}
{"variant": "A42C G67A", "yeast fitness": 0.833}
{"variant": "A43C G44A", "yeast fitness": 1.01}
{"variant": "A42G G51U A70C", "yeast fitness": "≤ 0.5"}
{"variant": "A43G U53G C55A G56C A57G G58A U59G C60U A65C", "yeast fitness": "≤ 0.5"}
{"variant": "A43U A65G C66U", "yeast fitness": 0.794}
{"variant": "A42U G50A C60G", "yeast fitness": 0.614}
{"variant": "A42U C62A A70C", "yeast fitness": 0.581}
{"variant": "A43U C49G C61U", "yeast fitness": "≤ 0.5"}
{"variant": "G41C C60G", "yeast fitness": 0.695}
{"variant": "G41C A57U G63A", "yeast fitness": 0.567}
{"variant": "G41C C55A", "yeast fitness": 0.617}
{"variant": "G41C C55U", "yeast fitness": 0.787}
{"variant": "A42U G52A", "yeast fitness": 0.808}
{"variant": "A43G U47C", "yeast fitness": 1.04}
{"variant": "A43G U47A", "yeast fitness": 0.88}
{"variant": "A42C C55A A65U", "yeast fitness": "≤ 0.5"}
{"variant": "A43U A45G", "yeast fitness": 0.852}
{"variant": "A42U G48A", "yeast fitness": 0.895}
{"variant": "A43C A45U", "yeast fitness": 0.973}
{"variant": "A43C A45G", "yeast fitness": 1.02}
